Columns and labels:
[1] = Cytotoxicity against human HuH7 cells assessed as cell viability at 50 uM after 24 hrs
Semliki Forest virus [2] = test: Antiviral activity against SFV infected in BHK cells assessed as surviving virus fraction at 50 uM after 14 hrs by luciferase reporter gene assay; type: functional; parameters: scale not given here
[3] = Cytotoxicity against human HuH7 cells assessed as cell viability at 500 uM after 24 hrs; type: cell-based, Huh-7; details: read-out: Activity
Outline: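 Huh-7 human hepatocellular carcinoma cells exposed 24 h to derivative at 500 µM in an extended cytotoxicity analysis. Viability measured as intracellular ATP content and reported as surviving fraction.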

Semliki Forest virus [4] = test: Antiviral activity against SFV infected in BHK cells after 14 hrs by luciferase reporter gene assay; type: functional, organism-based
Outline: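 SFV-Rluc reporter virus from infectious cDNA clone; BHK-21 cells infected at low multiplicity (0.001 PFU/cell) and incubated 14 h, spanning over 2 infectious cycles. Serial dilutions of each derivative tested. Luciferase read-out as surviving virus fraction. IC50 from a sigmoidal dose-response fit; means ± SD, n = 6. 3′-Amino-3′-deoxyadenosine (20 µM) served as screen positive control.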

SMILES | viability at 24 h, 50 µM [1] [%] | Activity (Semliki Forest virus [2]) [%] | viability at 24 h, 500 µM [3] [%] | IC50 (Semliki Forest virus [4]; read-out: IC50) [µM] | IC50 (Semliki Forest virus [4]; read-out: pIC50 (converted)) [µM]
C=C(C)[C@@H]1CC[C@]2(COC(=O)COc3cc(C(C)C)ccc3C)CC[C@]3(C)[C@H](CC[C@@H]4[C@@]5(C)CC[C@H](O)C(C)(C)[C@@H]5CC[C@]43C)[C@@H]12 | 103 | 80 | – | – | –
CC(C)[C@@]12CC[C@]3(CO)CC[C@]4(C)C(=C31)[C@H](C[C@@H]1[C@@]3(C)CC[C@H](O)C(C)(C)[C@@H]3CC[C@]14C)n1c(=O)n(-c3ccccc3)c(=O)n12 | 85 | 73 | – | – | –
C=C(C)[C@@H]1CC[C@]2(/C=N/O)CC[C@]3(C)[C@H](CC[C@@H]4[C@@]5(C)CC/C(=N\O)C(C)(C)[C@@H]5CC[C@]43C)[C@@H]12 [BETULIN-3,28-DIOXIME] | 80 | 121 | – | – | –
CCC(=O)OC[C@]12CC[C@]3(C(C)C)C1=C1[C@H](C[C@@H]4[C@@]5(C)CC[C@H](OC(=O)CC)C(C)(C)[C@@H]5CC[C@@]4(C)[C@]1(C)CC2)n1c(=O)n(C)c(=O)n13 | 75 | 21 | – | – | –
CC(=O)OC[C@]12CC[C@]3(C(C)C)C1=C1[C@H](C[C@@H]4[C@@]5(C)CC[C@H](OC(C)=O)C(C)(C)[C@@H]5CC[C@@]4(C)[C@]1(C)CC2)n1c(=O)n(-c2ccc4c(c2)CCC4)c(=O)n13 | 93 | 81 | – | – | –
C=C(C)[C@@H]1CC[C@]2(COC3CCCCO3)CC[C@]3(C)[C@H](CC[C@@H]4[C@@]5(C)CC[C@H](OC(C)=O)C(C)(C)[C@@H]5CC[C@]43C)[C@@H]12 (some centres undefined) | 91 | 10 | > 80 | 24.7 | 24.5
C=C(C)[C@@H]1CC[C@]2(C#N)CC[C@]3(C)[C@H](CC[C@@H]4[C@@]5(C)CC[C@H](OC(C)=O)C(C)(C)[C@@H]5CC[C@]43C)[C@@H]12 | 69 | 60 | – | – | –
CC(=O)OC[C@]12CC[C@]3(C(C)C)O[C@]13[C@H]1CC[C@@H]3[C@@]4(C)CC[C@H](OC(C)=O)C(C)(C)[C@@H]4CC[C@@]3(C)[C@]1(C)CC2 | 92 | 16 | > 80 | 13.3 | 11.5
CC(C)[C@@]12CC[C@]3(COC(=O)C4CCCCC4)CC[C@]4(C)C(=C31)[C@H](C[C@@H]1[C@@]3(C)CC[C@H](OC(=O)C5CCCCC5)C(C)(C)[C@@H]3CC[C@]14C)n1c(=O)n(C)c(=O)n12 | 97 | 44 | – | – | –
CC(C)[C@@]12CC[C@]3(COC(=O)c4ccccc4)CC[C@]4(C)C(=C31)[C@H](C[C@@H]1[C@@]3(C)CC[C@H](OC(=O)c5ccccc5)C(C)(C)[C@@H]3CC[C@]14C)n1c(=O)n(C)c(=O)n12 | 108 | 22 | – | – | –
CCCC(=O)OC[C@]12CC[C@]3(C(C)C)C1=C1[C@H](C[C@@H]4[C@@]5(C)CC[C@H](OC(=O)CCC)C(C)(C)[C@@H]5CC[C@@]4(C)[C@]1(C)CC2)n1c(=O)n(C)c(=O)n13 | 93 | 18 | – | 30.1 | 30.2
C=C(C)[C@@H]1CC[C@]2(CO)CC[C@]3(C)[C@H](CC[C@@H]4[C@@]5(C)CC=CC(C)(C)[C@@H]5CC[C@]43C)[C@@H]12 | 85 | 121 | – | – | –
C=C(C)[C@@H]1CC[C@]2(COC(=O)CCC(C)=O)CC[C@]3(C)[C@H](CC[C@@H]4[C@@]5(C)CC[C@H](OC(=O)CCC(C)=O)C(C)(C)[C@@H]5CC[C@]43C)[C@@H]12 | 109 | 74 | – | – | –
CC(C)[C@@]12CC[C@]3(COC(=O)c4ccccc4)CC[C@]4(C)C(=C31)[C@H](C[C@@H]1[C@@]3(C)CC[C@H](OC(=O)c5ccccc5)C(C)(C)[C@@H]3CC[C@]14C)n1c(=O)n(-c3ccccc3)c(=O)n12 | 88 | 50 | – | – | –
C=C(C)[C@@H]1CC[C@]2(C(=O)Oc3ccc(C=O)cc3OC)CC[C@]3(C)[C@H](CC[C@@H]4[C@@]5(C)CCC(=O)C(C)(C)C5CC[C@]43C)[C@@H]12 (some centres undefined) [VANILLINYL BETULONATE] | 89 | 43 | – | – | –
C=C(C)[C@@H]1CC[C@]2(C(=O)OC)CC[C@]3(C)[C@H](CC[C@@H]4[C@@]5(C)CCC(=O)C(C)(C)[C@@H]5CC[C@]43C)[C@@H]12 [METHYL BETULONATE] | 83 | 71 | – | – | –
C=C(C)[C@@H]1CC[C@]2(COC(=O)c3ccccc3NC(C)=O)CC[C@]3(C)[C@H](CC[C@@H]4[C@@]5(C)CC[C@H](O)C(C)(C)[C@@H]5CC[C@]43C)[C@@H]12 | 94 | 82 | – | – | –

SMILES | viability at 24 h, 50 µM [1] [%] | Activity (Semliki Forest virus [2]) [%] | viability at 24 h, 500 µM [3] [%] | IC50 (Semliki Forest virus [4]; read-out: IC50) [µM] | IC50 (Semliki Forest virus [4]; read-out: pIC50 (converted)) [µM]
C=C(C)[C@@H]1CC[C@]2(/C=N/O)CC[C@]3(C)[C@H](CC[C@@H]4[C@@]5(C)CC[C@H](O)C(C)(C)[C@@H]5CC[C@]43C)[C@@H]12 | 82 | 55 | – | – | –
CC(=O)OC[C@]12CC[C@]3(C(C)C)C1=C1[C@H](C[C@@H]4[C@@]5(C)CC[C@H](OC(C)=O)C(C)(C)[C@@H]5CC[C@@]4(C)[C@]1(C)CC2)n1c(=O)n(-c2ccc(F)cc2)c(=O)n13 | 95 | 64 | – | – | –
C=C(C)[C@@H]1CC[C@]2(COC(C)=O)CC[C@]3(C)[C@H](CC[C@@H]4[C@@]5(C)CC[C@H](OC(C)=O)C(C)(C)[C@@H]5CC[C@]43C)[C@@H]12 [BETULIN DIACETATE] | 97 | 21 | – | 9.1 | 9.12
CC(C)C(=O)OC[C@]12CC[C@]3(C(C)C)C1=C1[C@H](C[C@@H]4[C@@]5(C)CC[C@H](OC(=O)C(C)C)C(C)(C)[C@@H]5CC[C@@]4(C)[C@]1(C)CC2)n1c(=O)n(C)c(=O)n13 | 106 | 24 | > 80 | – | –
CC(C)[C@@]12CC[C@]3(COC(=O)C4CCCCC4)CC[C@]4(C)C(=C31)[C@H](C[C@@H]1[C@@]3(C)CC[C@H](OC(=O)C5CCCCC5)C(C)(C)[C@@H]3CC[C@]14C)n1c(=O)n(C(C)(C)C)c(=O)n12 | 83 | 40 | – | – | –
C=C(C)[C@@H]1CC[C@]2(COC(=O)c3cccnc3)CC[C@]3(C)[C@H](CC[C@@H]4[C@@]5(C)CC[C@H](O)C(C)(C)[C@@H]5CC[C@]43C)[C@@H]12 | 94 | 43 | – | – | –
C=C(C)[C@@H]1CC[C@]2(COC(=O)C3C(C=C(C)C)C3(C)C)CC[C@]3(C)[C@H](CC[C@@H]4[C@@]5(C)CC[C@H](O)C(C)(C)[C@@H]5CC[C@]43C)[C@@H]12 (some centres undefined) | 90 | 95 | – | – | –
C=C(C)[C@@H]1CC[C@]2(C#N)CC[C@]3(C)[C@H](CC[C@@H]4[C@@]5(C)CC/C(=N\OC(C)=O)C(C)(C)[C@@H]5CC[C@]43C)[C@@H]12 | 85 | 73 | – | – | –
C=C(C)[C@@H]1CC[C@]2(COC(=O)/C=C/c3ccccc3)CC[C@]3(C)[C@H](CC[C@@H]4[C@@]5(C)CC[C@H](O)C(C)(C)[C@@H]5CC[C@]43C)[C@@H]12 | 96 | 111 | – | – | –
COc1cccc(-n2c(=O)n3n(c2=O)[C@]2(C(C)C)CC[C@]4(COC(C)=O)CC[C@]5(C)C(=C42)[C@@H]3C[C@@H]2[C@@]3(C)CC[C@H](OC(C)=O)C(C)(C)[C@@H]3CC[C@]25C)c1 | 93 | 121 | – | – | –
C=C(C)[C@@H]1CC[C@]2(COC(=O)CBr)CC[C@]3(C)[C@H](CC[C@@H]4[C@@]5(C)CC[C@H](O)C(C)(C)[C@@H]5CC[C@]43C)[C@@H]12 | 11 | 125 | – | – | –
C=C(C)[C@@H]1CC[C@]2(C(=O)N[C@@H](CC(=O)OC)C(=O)OC)CC[C@]3(C)[C@H](CC[C@@H]4[C@@]5(C)CCC(=O)C(C)(C)[C@@H]5CC[C@]43C)[C@@H]12 | 30 | 40 | – | – | –
C=C(C)[C@@H]1CC[C@]2(COS(C)(=O)=O)CC[C@]3(C)[C@H](CC[C@@H]4[C@@]5(C)CC[C@H](OC(C)=O)C(C)(C)[C@@H]5CC[C@]43C)[C@@H]12 | 99 | 46 | – | – | –
C=C(C)[C@@H]1CC[C@]2(C=O)CC[C@]3(C)[C@H](CC[C@@H]4[C@@]5(C)CC[C@H](O)C(C)(C)[C@@H]5CC[C@]43C)[C@@H]12 [BETULINALDEHYDE] | 0 | 1 | – | – | –
C=C(C)[C@@H]1CC[C@]2(COC(C)=O)CC[C@]3(C)[C@H](CC[C@@H]4[C@@]5(C)CC=CC(C)(C)[C@@H]5CC[C@]43C)[C@@H]12 | 95 | 98 | – | – | –
CCn1c(=O)n2n(c1=O)[C@]1(C(C)C)CC[C@]3(COC(C)=O)CC[C@]4(C)C(=C31)[C@@H]2C[C@@H]1[C@@]2(C)CC[C@H](OC(C)=O)C(C)(C)[C@@H]2CC[C@]14C | 40 | 24 | – | – | –
C=C(C)[C@@H]1CC[C@]2(C(=O)OC)CC[C@]3(C)[C@H](CC[C@@H]4[C@@]5(C)CC[C@H](O)C(C)(C)[C@@H]5CC[C@]43C)[C@@H]12 [METHYL BETULINATE] | 1 | 68 | – | – | –
